# Laboratory results: ChEMBL document CHEMBL3627626, “6-Substituted Pyrrolo[2,3-d]pyrimidine Thienoyl Regioisomers as Targeted Antifolates for Folate Receptor α and the Proton-Coupled Folate Transporter in Human Tumors” (J Med Chem, 2015)
# Active and inactive are the calls of the source. The rule behind the calls is not given here.
# T1: Trifunctional purine biosynthetic protein adenosine-3 (Homo sapiens, UniProt P22102)
# T1 sequence (P22102 whole entry): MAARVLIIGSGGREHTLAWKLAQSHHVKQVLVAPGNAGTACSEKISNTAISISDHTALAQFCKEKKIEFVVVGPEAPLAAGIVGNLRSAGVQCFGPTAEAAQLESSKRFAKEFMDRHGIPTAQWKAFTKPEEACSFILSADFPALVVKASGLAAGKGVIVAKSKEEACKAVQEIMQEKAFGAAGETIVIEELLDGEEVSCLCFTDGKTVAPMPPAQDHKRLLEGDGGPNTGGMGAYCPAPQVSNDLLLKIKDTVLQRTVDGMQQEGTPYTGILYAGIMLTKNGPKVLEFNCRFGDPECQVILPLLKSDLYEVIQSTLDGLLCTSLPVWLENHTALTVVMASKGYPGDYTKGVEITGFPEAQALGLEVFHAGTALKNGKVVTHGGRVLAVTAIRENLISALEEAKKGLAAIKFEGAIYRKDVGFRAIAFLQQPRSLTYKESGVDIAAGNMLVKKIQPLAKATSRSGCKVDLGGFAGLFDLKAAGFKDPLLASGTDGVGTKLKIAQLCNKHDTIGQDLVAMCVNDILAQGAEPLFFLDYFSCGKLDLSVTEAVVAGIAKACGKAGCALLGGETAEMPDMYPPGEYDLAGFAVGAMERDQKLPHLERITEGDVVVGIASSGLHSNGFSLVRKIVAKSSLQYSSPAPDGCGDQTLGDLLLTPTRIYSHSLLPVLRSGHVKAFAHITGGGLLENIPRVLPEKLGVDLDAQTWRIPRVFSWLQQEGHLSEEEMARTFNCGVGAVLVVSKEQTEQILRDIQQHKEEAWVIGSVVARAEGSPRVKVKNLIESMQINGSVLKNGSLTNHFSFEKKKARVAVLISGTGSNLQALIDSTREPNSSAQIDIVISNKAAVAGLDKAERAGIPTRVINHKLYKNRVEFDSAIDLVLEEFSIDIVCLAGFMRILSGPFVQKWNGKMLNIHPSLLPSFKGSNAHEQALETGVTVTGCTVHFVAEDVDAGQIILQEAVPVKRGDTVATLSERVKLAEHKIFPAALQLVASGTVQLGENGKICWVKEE
# T2: Trifunctional purine biosynthetic protein adenosine-3 (Homo sapiens) (UniProt P22102)
# T2 sequence (whole entry): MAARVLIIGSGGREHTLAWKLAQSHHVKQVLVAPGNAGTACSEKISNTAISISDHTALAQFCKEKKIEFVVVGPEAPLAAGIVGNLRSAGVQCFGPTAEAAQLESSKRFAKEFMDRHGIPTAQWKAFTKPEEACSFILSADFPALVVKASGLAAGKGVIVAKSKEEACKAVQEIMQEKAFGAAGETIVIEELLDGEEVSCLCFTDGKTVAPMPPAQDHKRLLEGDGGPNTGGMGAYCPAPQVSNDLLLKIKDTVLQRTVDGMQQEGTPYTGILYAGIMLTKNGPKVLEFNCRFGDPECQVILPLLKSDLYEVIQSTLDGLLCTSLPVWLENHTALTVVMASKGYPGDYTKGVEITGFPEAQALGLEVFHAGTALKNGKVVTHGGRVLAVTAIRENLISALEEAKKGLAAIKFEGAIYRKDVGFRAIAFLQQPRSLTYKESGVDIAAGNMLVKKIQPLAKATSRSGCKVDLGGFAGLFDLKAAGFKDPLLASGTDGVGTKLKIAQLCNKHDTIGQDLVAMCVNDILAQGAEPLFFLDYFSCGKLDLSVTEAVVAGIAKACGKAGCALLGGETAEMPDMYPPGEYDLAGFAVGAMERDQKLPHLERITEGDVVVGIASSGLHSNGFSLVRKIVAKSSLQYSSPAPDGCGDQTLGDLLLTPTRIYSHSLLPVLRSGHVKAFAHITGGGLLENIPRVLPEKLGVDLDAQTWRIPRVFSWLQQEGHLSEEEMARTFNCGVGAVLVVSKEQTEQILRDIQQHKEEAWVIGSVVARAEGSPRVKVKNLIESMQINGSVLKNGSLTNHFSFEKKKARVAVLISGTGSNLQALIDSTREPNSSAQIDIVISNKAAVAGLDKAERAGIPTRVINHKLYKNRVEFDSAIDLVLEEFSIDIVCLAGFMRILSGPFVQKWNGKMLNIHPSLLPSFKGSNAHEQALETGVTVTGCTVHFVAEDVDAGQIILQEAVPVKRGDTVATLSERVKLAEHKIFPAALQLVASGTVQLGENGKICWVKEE
# B1: Proton-coupled folate transporter (Homo sapiens), Q96NT5 (protein)
# chain: MEGSASPPEKPRARPAAAVLCRGPVEPLVFLANFALVLQGPLTTQYLWHRFSADLGYNGTRQRGGCSNRSADPTMQEVETLTSHWTLYMNVGGFLVGLFSSTLLGAWSDSVGRRPLLVLASLGLLLQALVSVFVVQLQLHVGYFVLGRILCALLGDFGGLLAASFASVADVSSSRSRTFRMALLEASIGVAGMLASLLGGHWLRAQGYANPFWLALALLIAMTLYAAFCFGETLKEPKSTRLFTFRHHRSIVQLYVAPAPEKSRKHLALYSLAIFVVITVHFGAQDILTLYELSTPLCWDSKLIGYGSAAQHLPYLTSLLALKLLQYCLADAWVAEIGLAFNILGMVVFAFATITPLMFTGYGLLFLSLVITPVIRAKLSKLVRETEQGALFSAVACVNSLAMLTASGIFNSLYPATLNFMKGFPFLLGAGLLLIPAVLIGMLEKADPHLEFQQFPQSP
# Columns and labels:
# [1] = molecular target: T1, Trifunctional purine biosynthetic protein adenosine-3; assay: Inhibition of GARFTase in human KB cells expressing FRalpha/PCFT/RFC assessed as incorporation of [14C(U)]-glycine into [14C]-formyl GAR preincubated for 1 hr followed by azaserine, L-glutamine, 14C(U)]-glycine addition measured after 16 hrs; format: cell-based
# Method in brief: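 In situ assay in KB cells. Cells were exposed to a range of drug concentrations with [14C]glycine for 16 h under proliferation-assay conditions, with azaserine present. Radiolabelled metabolites were extracted and separated on anion exchange columns, and [14C]formyl GAR quantified. Mean ±SE of three experiments.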
# [2] = molecular target: T2, Trifunctional purine biosynthetic protein adenosine-3 (Homo sapiens); assay: Inhibition of GARFTase in human KB cells expressing FRalpha/PCFT/RFC assessed as cell growth inhibition after 96 hrs by CellTiter-Blue assay in presence of adenosine; format: cell-based
# [3] = molecular target: T2, Trifunctional purine biosynthetic protein adenosine-3 (Homo sapiens); assay: Inhibition of GARFTase in human KB cells expressing FRalpha/PCFT/RFC assessed as cell growth inhibition after 96 hrs by CellTiter-Blue assay in presence of AICA; format: cell-based
# [4] = molecular target: T1, Trifunctional purine biosynthetic protein adenosine-3; assay: Inhibition of human recombinant His-tagged GARFTase assessed as formation of 5,8-dideazafolate from 10-formyl-5,80-dideazafolic acid measured every 15 secs over 20 mins by spectrophotometric analysis
# IGROV-1 = assay: Antiproliferative activity against human IGROV1 cells after 96 hrs by CellTiter-Blue assay; format: functional, cell-based; conditions: IGROV-1, 96 h
# Method in brief: (§1)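 IGROV1 and SKOV3 cells plated at ~2500–5000 cells/well in folate-free RPMI 1640 with 10% dialyzed FBS, antibiotics and 2 nM LCV, over a range of drug concentrations, ±200 nM folic acid in parallel. Incubated up to 96 h. Viability read by Cell Titer Blue fluorescence (ex 560/em 590 nm).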
# KB = assay: Antiproliferative activity against human KB cells expressing FRalpha/PCFT/RFC assessed as cell growth inhibition after 96 hrs by CellTiter-Blue assay in presence of 200 nM folic acid; format: functional, cell-based
# SK-OV-3 [5] = assay: Antitumor activity against human SKOV3 cells expressing RFC/PCFT/FRalpha xenografted in folate-deficient diet fed NCR SCID mouse assessed as delay in tumor growth at 28 mg/kg, iv administered every 4 days on day 3, 7, 11 measured twice per week; format: functional, organism-based
# Method in brief: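 Female NCR SCID mice, 10 weeks old, given bilateral subcutaneous SKOV3 tumor fragments and randomized at 5 mice/group. Fed ad libitum a folate-deficient diet or a standard folate-replete diet. Dosed intravenously at 0.2 mL/injection on a Q4dx3 schedule (days 3, 7, 11). […] Tumors measured twice weekly; mice weighed daily.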
# Mus musculus [6] = assay: Toxicity in folate-replete diet fed NCR SCID mouse xenografted with human SKOV3 cells expressing RFC/PCFT/FRalpha assessed as body weight loss at 28 mg/kg, iv administered every 4 days on day 3, 7, 11; format: organism-based, SK-OV-3; conditions: in vivo, 96 h
# Mus musculus [7] = assay: Toxicity in folate-deficient diet fed NCR SCID mouse xenografted with human SKOV3 cells expressing RFC/PCFT/FRalpha assessed as body weight loss at 28 mg/kg, iv administered every 4 days on day 3, 7, 11 relative to control; format: organism-based, SK-OV-3; conditions: in vivo, 96 h
# Method in brief: (§2)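 Ten-week-old female NCR SCID mice, fed a folate-deficient or standard folate-replete diet, were implanted subcutaneously and bilaterally with SKOV3 tumour fragments. Randomised at 5 mice/group. Dosed intravenously, 0.2 mL per injection, in 5% ethanol/1% Tween-80/0.5% NaHCO3 in water at pH 6.5, on days 3, 7 and 11. Tumours measured twice weekly and mice weighed daily. T/C taken on day 21; growth delay and log cell kill also reported.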
# SK-OV-3 [8] = assay: Antiproliferative activity against human SKOV3 cells after 96 hrs by CellTiter-Blue assay in presence of 200 nM folic acid; format: functional, cell-based; conditions: SK-OV-3, 96 h; method in brief: as §1
# [9] = molecular target: Folate receptor beta (Homo sapiens) (UniProt P14207); assay: Displacement of [3H]-folic acid from human FRbeta expressed in Chinese hamster D4 cells after 15 mins relative to folic acid; format: cell-based
# Folate receptor beta (Homo sapiens), sequence (P14207 17-230 limits assumed): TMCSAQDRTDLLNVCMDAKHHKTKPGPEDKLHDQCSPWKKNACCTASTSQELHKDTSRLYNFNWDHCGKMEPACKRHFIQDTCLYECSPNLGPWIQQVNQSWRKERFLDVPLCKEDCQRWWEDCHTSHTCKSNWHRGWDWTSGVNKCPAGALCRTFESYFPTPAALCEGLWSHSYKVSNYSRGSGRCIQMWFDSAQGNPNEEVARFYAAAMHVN
# Method in brief: (§3)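 Competitive binding to surface folate receptor on RT16 (FRα) or D4 (FRβ) CHO cells. Cells were acid-washed (pH 3.5) to strip bound folate, then incubated in HEPES-buffered saline pH 7.4 with 50 nM [3H]folic acid plus unlabeled ligand (0–1000 nM) for 15 min at 0 °C. Bound label was normalised to protein. Affinity is the inverse molar ratio for 50% displacement, with folic acid set to 1. Mean of 4–10 experiments ±SE.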
# SK-OV-3 [10] = assay: Antitumor activity against human SKOV3 cells expressing RFC/PCFT/FRalpha xenografted in folate-replete diet fed NCR SCID mouse assessed as tumor growth inhibition at 28 mg/kg, iv administered every 4 days on day 3, 7, 11 measured on day 21 relative to control; format: functional; method in brief: as §2
# [11] = Binding affinity to human RFC expressed in Chinese hamster PC43-10 cells assessed as cell growth inhibition after 96 hrs by CellTiter-Blue assay
# [12] = molecular target: Folate receptor alpha (Homo sapiens) (UniProt P15328); assay: Displacement of [3H]-folic acid from human FRalpha expressed in Chinese hamster RT16 cells after 15 mins relative to folic acid; format: cell-based; method in brief: as §3
# Folate receptor alpha (Homo sapiens), sequence (P15328 25-234 limits assumed): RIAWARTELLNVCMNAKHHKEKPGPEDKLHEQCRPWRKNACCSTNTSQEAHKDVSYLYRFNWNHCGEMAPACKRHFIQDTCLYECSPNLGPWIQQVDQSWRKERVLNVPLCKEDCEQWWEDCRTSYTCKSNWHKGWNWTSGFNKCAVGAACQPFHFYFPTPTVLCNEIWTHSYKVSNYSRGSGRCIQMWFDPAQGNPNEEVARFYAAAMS
# SK-OV-3 [13] = assay: Antiproliferative activity against human SKOV3 cells after 96 hrs by CellTiter-Blue assay; format: functional, cell-based; conditions: SK-OV-3, 96 h; method in brief: as §1
# [14] = substrate: Nc1nc2[nH]cc(CCc3ccc(C(=O)N[C@@H](CCC(=O)O)C(=O)O)cc3)c2c(=O)[nH]1; assay: (§4) Binding affinity to human PCFT expressed in Chinese hamster R2/PCFT4 cells assessed as intracellular drug transport rate at 37 degC at pH 6.8 measured over 2 mins by Lineweaver-Burk plot analysis; format: cell-based
# Method in brief: (§5)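 R2/PCFT4 CHO cells were grown as monolayers, transferred to spinner flasks, and used as suspensions (5–10 × 10⁷ cells). Uptake was quenched with ice-cold DPBS and cells were NaOH-solubilized. Results are pmol/mg protein; Kt and Vmax come from Lineweaver–Burke plots.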
# [15] = substrate: Nc1nc2[nH]c(CCCc3cc(C(=O)N[C@@H](CCC(=O)O)C(=O)O)cs3)cc2c(=O)[nH]1; assay: as §4; format: cell-based; method in brief: as §5
# [16] = substrate: Nc1nc2[nH]cc(CCc3ccc(C(=O)N[C@@H](CCC(=O)O)C(=O)O)cc3)c2c(=O)[nH]1; assay: (§6) Binding affinity to human PCFT expressed in Chinese hamster R2/PCFT4 cells assessed as intracellular drug transport rate at 37 degC at pH 5.5 measured over 2 mins by Lineweaver-Burk plot analysis; format: cell-based; method in brief: as §5
# [17] = substrate: Nc1nc2[nH]c(CCCc3cc(C(=O)N[C@@H](CCC(=O)O)C(=O)O)cs3)cc2c(=O)[nH]1; assay: as §6; format: cell-based; method in brief: as §5
molecule,measurement,setting,value
Nc1nc(N)c2c(CCCc3csc(C(=O)N[C@@H](CCC(=O)O)C(=O)O)c3)coc2n1,IC50,[1],82 nM
same,inhibition,[2],inactive
same,inhibition,[3],inactive
same,Ki,[4],5500 nM
Nc1nc2[nH]c(CCCc3ccc(C(=O)N[C@@H](CCC(=O)O)C(=O)O)s3)cc2c(=O)[nH]1,IC50,IGROV-1,0.73 nM
same,IC50,KB,101 nM
same,Activity,SK-OV-3 [5],Active
same,Activity,Mus musculus [6],Non-toxic
same,Activity,Mus musculus [7],7.9%
same,IC50,SK-OV-3 [8],47 nM
same,Activity,[9],50%
same,T/C,SK-OV-3 [10],79%
same,IC50,[11],101 nM
same,inhibition,[2],inactive
same,Activity,[12],70%
same,inhibition,[3],inactive
same,IC50,SK-OV-3 [13],2.2 nM
B1,Vmax,[14],9.2 pmol/mg/min
same,Vmax,[15],3 pmol/mg/min
same,Vmax,[16],13.4 pmol/mg/min
same,Vmax,[17],24.6 pmol/mg/min
